{"data": "Results pooled from the literature", "target": "Serine/threonine-protein kinase 17B (STK17B, Homo sapiens, UniProt O94768)", "One construct used (O94768 1-372)": "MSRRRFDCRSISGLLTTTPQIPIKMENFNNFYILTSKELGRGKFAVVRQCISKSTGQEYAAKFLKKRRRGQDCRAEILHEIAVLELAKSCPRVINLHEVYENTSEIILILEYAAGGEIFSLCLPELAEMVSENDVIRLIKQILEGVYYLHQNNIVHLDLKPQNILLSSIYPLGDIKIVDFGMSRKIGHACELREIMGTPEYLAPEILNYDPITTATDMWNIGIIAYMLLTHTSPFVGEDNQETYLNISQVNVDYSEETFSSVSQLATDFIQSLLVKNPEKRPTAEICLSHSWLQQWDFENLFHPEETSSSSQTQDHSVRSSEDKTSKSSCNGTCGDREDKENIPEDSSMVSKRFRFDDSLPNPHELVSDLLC", "note": "Each line is one published result; the experiments were not run side by side."}
{"Structure (SMILES)": "O=C(NCC1CCOCC1)c1n[nH]cc1NC(=O)c1c(F)cccc1F", "test": "binding, competition with immobilised ligand", "conditions": "1 µM", "remaining binding [%]": 91}
{"Structure (SMILES)": "N[C@H]1CCN(c2nccc(-c3cnn4ncccc34)n2)C1", "test": "binding", "conditions": "1 µM", "remaining binding [%]": 100}
{"Structure (SMILES)": "Cn1cc(Cl)c2c(Oc3c(F)cc(Nc4cc(Cl)nc(N)n4)cc3F)ccnc21", "test": "cell-free assay, competition with immobilised ligand", "conditions": "0.1 µM", "remaining binding [%]": 84}
{"Structure (SMILES)": "C[C@@H](c1ccc(-n2cnc3c(N)ncnc32)cc1)N1CCc2nn(C)c(Cc3ccccc3)c2C1=O", "test": "binding, competition with immobilised ligand", "conditions": "0.1 µM", "remaining binding [%]": 100}
{"Structure (SMILES)": "Cc1c(C(=O)O)cc(-c2ccc(C3CCNCC3)cc2)c2ccc(-c3ccc(C(F)(F)F)cc3)cc12", "test": "cell-free assay, competition with immobilised ligand", "conditions": "1 µM", "remaining binding [%]": 100}
{"Structure (SMILES)": "c1cnn2ncc(-c3ccnc(N4CCC45COC5)n3)c2c1", "test": "binding", "conditions": "1 µM", "remaining binding [%]": 100}
{"Structure (SMILES)": "O=C(c1ccc(Nc2ncc(Cl)c(-c3ccc(Cl)s3)n2)cc1)N1CCC(N2CCCC2)CC1", "test": "binding, competition with immobilised ligand", "conditions": "1 µM", "remaining binding [%]": 2.7}
{"Structure (SMILES)": "CCCOc1ccc([C@H]2[C@H](C(=O)O)[C@@H](c3ccc4c(c3)OCO4)CN2CC(=O)Nc2c(CC)cccc2CC)cc1", "test": "cell-free assay, competition with immobilised ligand", "conditions": "1 µM", "remaining binding [%]": 91}
{"Structure (SMILES)": "Nc1ncc2c(n1)-c1c([nH]c3ccc(C#CC4CC4)cc13)CCCC2", "test": "binding, competition with immobilised ligand", "conditions": "1 µM", "remaining binding [%]": 96}
{"Structure (SMILES)": "O=C(c1ccc(Nc2nccc(-c3cc4ccccc4s3)n2)cc1)N1CCC(N2CCCC2)CC1", "test": "binding, competition with immobilised ligand", "conditions": "1 µM", "remaining binding [%]": 0}
{"Structure (SMILES)": "COc1cnc(Nc2cccc(S(N)(=O)=O)c2)nc1N1CCN(c2ccccc2)C(=O)C1", "test": "binding, competition with immobilised ligand", "conditions": "1 µM", "remaining binding [%]": 89}
{"Structure (SMILES)": "CN(C)c1nccc(-c2cnc3ncccn23)n1", "test": "binding", "conditions": "1 µM", "remaining binding [%]": 100}
{"Structure (SMILES)": "Cc1cnc(Nc2ccc(C(=O)N3CCC(N4CCCC4)CC3)cc2)nc1-c1cc2ccccc2s1", "test": "binding, competition with immobilised ligand", "conditions": "1 µM", "remaining binding [%]": 0}
{"Structure (SMILES)": "CN(c1nccc(-c2cnn3ncccc23)n1)C1CC1", "test": "binding", "conditions": "1 µM", "remaining binding [%]": 100}
{"Structure (SMILES)": "O=C(NCc1ncc(C(F)(F)F)cc1Cl)c1ccc2c(c1)C1(CCS(=O)(=O)CC1)[C@H](C1CC1)N2S(=O)(=O)c1ccc(F)cc1", "test": "cell-free assay, competition with immobilised ligand", "conditions": "1 µM", "remaining binding [%]": 85}
{"Structure (SMILES)": "CN(C)c1ncc(F)c(-c2cnn3ncccc23)n1", "test": "binding", "conditions": "1 µM", "remaining binding [%]": 87}
{"Structure (SMILES)": "CC(C)CC(=O)N1CCc2nc(-c3ccc(Br)cc3)nc(N(C)Cc3ccccc3)c2C1", "test": "cell-free assay, competition with immobilised ligand", "conditions": "0.1 µM", "remaining binding [%]": 91}
{"Structure (SMILES)": "CN(C)c1nccc(-c2cnn3ncccc23)n1", "test": "binding", "conditions": "1 µM", "remaining binding [%]": 100}
{"Structure (SMILES)": "CN(C)C(=O)Cn1cc(-c2nc(C3(c4ccc(-c5cnc(N)nc5)cc4)CC3)no2)cn1", "test": "cell-free assay, competition with immobilised ligand", "conditions": "1 µM", "remaining binding [%]": 100}
{"Structure (SMILES)": "C[C@@H]1CCN(c2nccc(-c3cnn4ncccc34)n2)C1", "test": "binding", "conditions": "1 µM", "remaining binding [%]": 100}
{"Structure (SMILES)": "CNC(=O)[C@@H]1CC[C@@H](n2c(-c3ccc4cnccc4c3)nc3ccc(C(=O)NCc4cccc(C(N)=O)c4)cc32)C1", "test": "binding, competition with immobilised ligand", "conditions": "1 µM", "remaining binding [%]": 99}
{"Structure (SMILES)": "FC(F)(F)Oc1cccc(-c2cnc3ccc(-c4ccncc4)nn23)c1", "test": "cell-free assay, competition with immobilised ligand", "conditions": "5 µM", "remaining binding [%]": 85}
